Screening results as filed in PubChem BioAssay.
The list is not random: actives were taken first. Their share in the collection is about 2.3%.
TAAR1 antag – antagonists of human TAAR1 | Q96RJ0 | CHO RD-HGA16 TAAR1, Fluo-8 calcium fluorescence, antagonist | inhibition, % at 3 µM | hit rate 1.5% among 360,000 | AID 624466;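 active = inhibition above a per-plate cutoff, the mean inhibition of test compounds on that plate plus 3 SD, cut at about 49% in these data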;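 also: 0% = DMSO plus EC80 beta-PEA response and 100% = DMSO alone without agonist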
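Test system: hTAAR1-expressing CHO RD-HGA16 cells, Gα16-coupled; Probe or stimulus: EC80 β-phenethylamine stimulus; Compound dosing: single nominal final test compound concentration of 3 µM; Timing: 140 s kinetic read after compound, 140 s after agonist; Signal: Fluo-8 calcium-sensitive fluorescence; Measure: % inhibition of agonist calcium response; Controls: DMSO and EC80 PEA controls.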
V1aR counter – V1a receptor agonism, counter-screen for OXTR agonists. P37288. CHO-V1R cells, Fluo-8 calcium fluorescence, agonist mode; 0% DMSO, 100% 3 nM vasopressin. activation, % at 3 µM. hit rate 0.25% among 320,000. AID 2797;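 active = activation above the mean activation of all tested compounds plus 3 SD, per screening run, cut at about 20% in these data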;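 also: signal is peak over basal fluorescence ratio across a 100 second FLIPR read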
Target sequence (P37288 whole entry, looked up): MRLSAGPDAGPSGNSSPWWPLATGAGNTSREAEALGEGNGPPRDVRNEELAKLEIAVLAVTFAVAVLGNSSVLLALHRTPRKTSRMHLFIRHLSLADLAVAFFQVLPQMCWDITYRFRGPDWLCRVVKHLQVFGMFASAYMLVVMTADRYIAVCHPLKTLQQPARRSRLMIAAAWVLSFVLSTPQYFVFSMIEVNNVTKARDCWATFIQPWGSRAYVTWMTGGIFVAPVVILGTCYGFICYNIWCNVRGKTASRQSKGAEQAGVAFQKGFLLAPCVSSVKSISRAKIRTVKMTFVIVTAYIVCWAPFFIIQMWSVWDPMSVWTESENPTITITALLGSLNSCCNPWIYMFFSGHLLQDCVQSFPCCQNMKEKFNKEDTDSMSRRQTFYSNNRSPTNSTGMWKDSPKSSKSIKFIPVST
OXTR potentiator – potentiators of human oxytocin receptor. P30559. CHO-OTR cells, Fluo-8 calcium fluorescence, potentiator mode; 0% = oxytocin EC15, 100% = EC100. activation, % at 3 µM. hit rate 0.061% among 320,000;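 active = activation above that plate's cutoff, the mean activation of tested compounds plus 3 SD, cut at about 6.6% in these data, passing the limit was not always enough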;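 also: 100% uses oxytocin at 75 nM as the full agonist control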
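System: human OTR in CHO cells / Also added: sub-maximal oxytocin, roughly EC15 / Control set: EC15 oxytocin low, 75 nM oxytocin high / Schedule: 6 min compound pre-incubation at room temperature, 100 s kinetic read / Compound: single-point 3.0 µM / Replication: singlicate / Technique: Fluo-8 calcium dye fluorescence / Read-out basis: % activation of max/min ratio relative to oxytocin controls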
TAAR1 ag – agonists of human TAAR1; CHO RD-HGA16 TAAR1, Fluo-8 calcium fluorescence; vehicle wells 0%, saturating PEA agonist 100%; activation, % at 3 µM; hit rate 0.99% among 360,000; Q96RJ0;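 active = activation above the mean activation of all test compounds in the run plus 3 SD, cut at about 38% in these data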
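Test system: RD-HGA16 (CHO) cells co-expressing Gα16 and hTAAR1; dosing: one-point dosing at 3 µM (nominal); timing: 17-24 h seeding, 75 min 37 °C dye, 30 min RT; signal: kinetic Fluo-8 calcium fluorescence; read-out basis: % activation relative to PEA EC100 response; controls: DMSO and PEA EC100; replicates: n 1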
OXTR agonist – human OXTR agonism | CHO-OTR cells, Fluo-8 calcium fluorescence; normalized: DMSO 0%, oxytocin 100% | P30559 | activation, % at 3 µM | AID 2435 | hit rate 0.32% among 320,000;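 active = activation above the mean of all tested compounds plus 3 SD, cutoff set per screening run, cut at about 20% in these data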;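 also: peak over basal fluorescence ratio from a 100 s FLIPR kinetic read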
Active calls of the source: *; x = no result given.

SMILES	TAAR1 antag	V1aR counter	OXTR potentiator	TAAR1 ag	OXTR agonist
CCCCCCCCCCCCCCCC[n+]1ccc(/C=N/O)cc1	78.0*	8.2	-8.0	22.0	14.2
CC(C)(C)n1nnnc1C(c1ccccc1)N1CCc2ccccc2C1 (centres undefined)	x	-0.6	0.8	x	-0.3
O=[N+]([O-])c1ccc(C(=S)N2CCC(Cc3ccccc3)CC2)cc1	53.2*	0.4	-2.4	3.5	-1.8
Cc1nc(C)c(C(=O)O)s1	-3.3	0.3	-14.2	6.1	0.2
Nc1ncnc2c1ncn2[C@@H]1O[C@H](COP(=O)(O)O)[C@@H](O)[C@H]1O	-20.2	2.0	-1.1	3.1	1.1
COc1ccc(-c2cn3cc(C(F)(F)F)cc(Cl)c3n2)cc1	-22.1	-1.1	10.8*	-0.2	-2.4
CN(c1ccccc1)S(=O)(=O)c1cccc(NC(=O)c2ccc3ncsc3c2)c1	59.9*	4.2	-11.7	8.7	4.1
CC(=O)C(C(C)=O)c1c(Cl)c(O)c(O)c2c(C(=O)c3ccccc3)coc12	28.9	2.4	-12.4	39.0*	2.5
CC1(Oc2cccc(F)c2)CCN(Cc2ccc(-c3ccccn3)cc2)C1 (centres undefined)	0.0	x	x	2.6	x
COc1ccc(CNC(=O)Cn2nc(C)c3c(C)n(-c4ccc(C)cc4)nc3c2=O)cc1OC	-12.8	-0.2	-2.0	3.7	-1.2
COc1cccc(-c2sc3ccccc3c2-c2ccc(OCCN(C)C)cc2)c1	51.0*	2.5	-7.1	26.3	7.5
Cc1ccc(NC(=O)CCn2cnc3ccccc3c2=O)cc1Cl	23.2	-0.5	-4.2	39.7*	0.0
O=C(c1ccco1)N1N=C(c2ccco2)CC1c1ccc(Cl)cc1Cl (centres undefined)	10.8	0.1	-0.2	25.6	-0.8
Cc1ccn2cc(CCNC(=O)CC3CCCCC3)nc2c1	-21.3	-0.4	-6.8	-1.7	-0.4
O=C(NC(=S)Nc1cccc(NC(=S)NC(=O)c2ccccc2)c1)c1ccccc1	15.1	x	x	3.3	x
CCn1cc(/C=C(\NC(=O)c2ccccc2F)C(=O)N2CCCC2)c2ccccc21	x	4.5	-0.9	x	-0.6
Cc1ccc(CN(C)C(=O)c2cc(S(=O)(=O)N3CCOCC3)ccc2F)o1	-13.6	0.4	-2.8	-0.4	0.8
CCN(CC)c1ccc(C(=O)Nc2ccccc2)cc1[N+](=O)[O-]	37.7	-0.4	-4.9	11.0	-2.2
CN(C)S(=O)(=O)c1cccc(NC(=O)COC(=O)[C@H](Cc2ccccc2)NC(=O)c2ccco2)c1	54.9*	4.3	-9.6	13.8	3.9
COc1ccccc1CCNC(=O)C(=O)NCC1OCCN1S(=O)(=O)c1cc(F)ccc1F (centres undefined)	-1.6	0.7	-3.0	37.6*	0.4
CCOCCc1nnc(NC(=O)Cc2ccc(Br)cc2)s1	-12.2	10.6	-7.7	45.9*	9.6
Cc1cccc(NC(=O)CCNS(=O)(=O)c2cccc3nonc23)c1C	6.0	0.3	-0.9	7.8	0.1
COc1ccc(Cl)cc1Nc1nc(-c2sc(NC(=O)c3ccco3)nc2C)cs1	48.1	-0.4	-0.3	8.5	0.3
Cc1ccc(SC(C)C(=O)Nc2ccc(S(=O)(=O)N3CCOCC3)cc2)cc1 (centres undefined)	21.6	7.5	-15.8	38.5*	8.6
N#Cc1ccc(NCC(=O)Nc2ccc(S(=O)(=O)N3CCCCC3)cc2)cc1	21.1	11.0	-4.9	38.9*	6.7
SMILES	TAAR1 antag	V1aR counter	OXTR potentiator	TAAR1 ag	OXTR agonist
COc1ccccc1NC(=O)C1CCCN1C(=O)NC1CCCCC1 (centres undefined)	-17.5	-0.2	-6.0	-2.3	0.8
Cc1ccc(C(c2sc3ncnn3c2O)N2CCCCC2)cc1 (centres undefined)	-16.2	-0.5	-4.0	-0.7	-0.5
N#C/C(=C/c1ccc(N2CCOCC2)o1)c1nc2ccccc2[nH]1	27.6	21.4*	-12.4	48.9*	40.4*
O=C(N[C@H](C(=O)N1CCC[C@H]1C(=O)NCCc1ccccc1Cl)c1ccccc1)C1CC1	11.6	x	x	37.1	x
CCN(c1ccccc1)S(=O)(=O)c1cccc(C(=O)NCc2ccccn2)c1	-9.5	0.1	-6.7	1.0	-1.7
NC(=O)c1ccsc1NC(=O)COC(=O)c1cc(=O)[nH]c2ccccc12	49.6*	0.4	-11.4	9.5	-0.4
COCCNC(=O)C(c1cccs1)N(CCc1ccccc1)C(=O)Cn1nnc2ccccc21 (centres undefined)	5.0	-0.1	-10.6	40.2*	-0.9
COc1ccc(S(=O)(=O)Cc2ccc(C(=O)N3CCN(Cc4ccccc4)CC3)o2)cc1	18.5	0.0	0.2	-0.5	-0.9
COc1ccc(C)cc1N(CC(=O)NCCSCc1ccco1)S(=O)(=O)c1ccc(C)cc1	45.1	5.0	-10.5	3.7	1.2
O=C(CSC1=NCCS1)Nc1cccc(F)c1	-1.2	4.8	-8.6	1.2	1.6
O=c1ccn(C2CC(O)C(COC(c3ccccc3)(c3ccccc3)c3ccccc3)O2)c(=O)[nH]1 (centres undefined)	-7.0	x	x	11.7	x
O=C(COC(=O)c1c2c(nc3ccccc13)/C(=C/c1cccc([N+](=O)[O-])c1)CCC2)NC1CCS(=O)(=O)C1 (centres undefined)	50.6*	0.1	-0.2	11.1	1.0
O=C(Nc1ccccc1N1CCN(C(=O)c2ccc(Cl)cc2)CC1)c1cccc([N+](=O)[O-])c1	51.3*	5.5	-12.1	7.2	-0.4
O=c1cc(CN2CCCC2)c2ccccc2o1	3.3	x	x	1.1	x
COc1ccc(Cc2nnc(NC(=O)CSc3ccccc3)s2)cc1OC	1.3	8.7	-9.2	50.2*	7.2
O=C(CNC(=O)c1ccc(F)cc1)N/N=C/c1cc(Br)ccc1OCc1ccccc1	27.8	-0.4	-7.3	14.3	-1.0
CCn1ncc(C2=NOC(C(=O)Nc3cnn(C45CC6CC(CC(C6)C4)C5)c3)C2)c1C (centres undefined)	x	25.2*	-8.8	x	35.5*
CCOc1cccc(NC(=O)c2ccc(S(=O)(=O)N(C)C)cc2)c1	-8.2	1.7	-5.3	2.8	-0.1
O=C(CCC(=O)N1CCSc2ccccc21)Nc1cccc(F)c1	6.0	2.6	-9.7	6.6	0.5
O=C(NCc1ccccc1)C(c1cccs1)N(Cc1cccs1)C(=O)c1cnccn1 (centres undefined)	49.6*	1.0	-13.1	17.4	1.0
COc1cc(/C=N\NC(=O)c2ccc(Cn3nc([N+](=O)[O-])c(Cl)c3C)o2)ccc1O	49.5*	6.7	-13.6	11.7	5.7
Cc1ccc(Nc2nc(NCCO)c3ccccc3n2)cc1C	-11.3	10.1	-19.2	38.8*	7.3
Cc1cc(NCCc2ccccc2F)n2ncnc2n1	8.5	4.1	-3.3	37.6*	1.2
Cc1[nH]nc(SCC(=O)NCCc2ccccc2)c1[N+](=O)[O-]	74.8*	-0.8	2.7	39.3*	1.4
OCCN1CCOCCOc2ccccc2OCCOCC1	-2.4	0.4	-4.1	0.2	-0.3
CC(C)c1cc(-c2cc(C(=O)Nc3ccccc3)on2)nc(NCC2CC2)n1	x	1.5	-12.4	x	-1.1
NNC(=O)CNC(c1ccccc1)c1cc(Br)ccc1NC(=O)c1ccccc1Br (centres undefined)	52.9*	-0.6	-14.7	1.8	-1.4
O=C(CC(=O)c1ccccc1)CC(O)(C=Cc1ccccc1)c1ccccc1 (centres undefined)	50.8*	x	x	7.1	x
